Laboratory results taken from ChEMBL document CHEMBL1122584 (1984).
Peptide text beside a SMILES is read from it.

Legend:
Rattus norvegicus [1] = species: Rattus norvegicus; assay: Potency of glycogenolytic activity was reported by four point assay; type: functional
Rattus norvegicus [2] = species: Rattus norvegicus; assay: Compound was evaluated for its glycogenolytic activity in normal male rats and the plasma glucose level was determined at 2 ug/100 g of body weight; type: functional, organism-based
How it was run: (§1)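 Groups of five, anesthetized with sodium pentobarbital (6–7 mg/100 g), given peptide in saline s.c. (0.5 mL) 30 min later. Jugular blood was drawn at 15 min into EDTA, and plasma glucose was measured by glucose oxidase. Mean ± SD, n = 5.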

Rattus norvegicus [3] = species: Rattus norvegicus; assay: (§2) Compound was evaluated for its glycogenolytic activity in normal male rats and the plasma glucose level was determined at 1 ug/100 g of body weight; type: functional, organism-based; how it was run: as §1
Rattus norvegicus [4] = species: Rattus norvegicus; assay: Compound was evaluated for its glycogenolytic activity in normal male rats and the plasma glucose level was determined at 4 ug/100 g of body weight; type: functional, organism-based
How it was run: as §1, with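 “Male Charles River CD rats (175–350 g), fed and kept at 24 ± 2 °C under a 0500–1900 h light cycle for at least 1 week. Groups” for “Groups”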

Rattus norvegicus [5] = species: Rattus norvegicus; assay: Compound was evaluated for its glycogenolytic activity in normal male rats and the plasma glucose level was determined at 0.5 ug/100 g of body weight; type: functional, organism-based
Rattus norvegicus [6] = species: Rattus norvegicus; assay: potency of glycogenolytic activity was reported by four point assay.; type: functional, organism-based
Rattus norvegicus [7] = species: Rattus norvegicus; assay: as §2; type: functional, organism-based; remark: listed apart in the source
How it was run: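 Male Charles River CD rats (175–350 g), fed, anesthetized with sodium pentobarbital (6–7 mg/100 g), dosed subcutaneously 30 min later with peptide in saline (0.5 mL, gelatin-coated syringes), groups of five. Jugular blood drawn exactly 15 min post-injection into EDTA, and plasma glucose measured by glucose oxidase. Values are mean ± SD, n = 5.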

Rattus norvegicus [8] = species: Rattus norvegicus; assay: Compound was evaluated for its glycogenolytic activity in normal male rats and the plasma glucose level was determined at 12 ug/100 g of body weight; type: functional, organism-based
How it was run: as §1, with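 “Male Charles River CD rats (175–350 g), fed and kept at 24 ± 2 °C under a 0500–1900 h light cycle for at least 1 week. Groups” for “Groups”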

Rattus norvegicus [9] = species: Rattus norvegicus; assay: Compound was evaluated for its glycogenolytic activity in normal male rats and the plasma glucose level was determined at 6 ug/100 g of body weight; type: functional, organism-based
How it was run: as §1, with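 “Male Charles River CD rats (175–350 g), fed and kept at 24 ± 2 °C under a 0500–1900 h light cycle for at least 1 week. Groups” for “Groups”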

Q: Which Potency (Rattus norvegicus [1]) does the source give for `CSCC[C@H](NC(=O)[C@H](CC(C)C)NC(=O)[C@H](Cc1c[nH]c2ccccc12)NC(=O)[C@H](CCC(N)=O)NC(=O)[C@@H](NC(=O)[C@H](Cc1ccccc1)NC(=O)[C@H](CC(=O)O)NC(=O)[C@H](CCC(N)=O)NC(=O)[C@H](C)NC(=O)[C@H](CCCN=C(N)N)NC(=O)[C@H](CCCN=C(N)N)NC(=O)[C@H](CO)NC(=O)[C@H](CC(=O)O)NC(=O)[C@H](CC(C)C)NC(=O)[C@H](Cc1ccc(O)cc1)NC(=O)[C@H](CCCN=C(N)N)NC(=O)[C@H](CO)NC(=O)[C@H](Cc1ccc(O)cc1)NC(=O)[C@H](CC(=O)O)NC(=O)[C@H](CO)NC(=O)[C@@H](NC(=O)[C@H](Cc1ccccc1)NC(=O)[C@@H](NC(=O)[C@@H](C)NC(=O)[C@H](CCC(N)=O)NC(=O)[C@H](CO)NC(=O)[C@@H](N)Cc1c[nH]cn1)[C@@H](C)O)[C@@H](C)O)C(C)C)C(=O)N[C@@H](CC(N)=O)C(=O)N[C@H](C(=O)O)[C@@H](C)O` here?
A: 44%

Q: And the Plasma glucose (Rattus norvegicus [2])?
A: 198 mg 100ml-1

Q: What about the Plasma glucose (Rattus norvegicus [3]) of the same compound?
A: 174 mg 100ml-1

Q: `CSCC[C@H](NC(=O)[C@H](CC(C)C)NC(=O)[C@H](Cc1c[nH]c2ccccc12)NC(=O)[C@H](CCC(N)=O)NC(=O)[C@@H](NC(=O)[C@H](Cc1ccccc1)NC(=O)[C@H](CC(=O)O)NC(=O)[C@H](CCC(N)=O)NC(=O)[C@H](C)NC(=O)[C@H](CCCN=C(N)N)NC(=O)[C@H](CCCN=C(N)N)NC(=O)[C@H](CO)NC(=O)[C@H](CC(=O)O)NC(=O)[C@H](CC(C)C)NC(=O)[C@H](Cc1ccc(O)cc1)NC(=O)[C@H](CCCN=C(N)N)NC(=O)[C@H](CO)NC(=O)[C@H](Cc1ccc(O)cc1)NC(=O)[C@H](CC(=O)O)NC(=O)[C@H](CO)NC(=O)[C@@H](NC(=O)[C@H](Cc1ccccc1)NC(=O)[C@@H](NC(=O)[C@@H](C)NC(=O)[C@H](CCC(N)=O)NC(=O)[C@H](CO)NC(=O)[C@H](N)Cc1ccc(Cl)cc1)[C@@H](C)O)[C@@H](C)O)C(C)C)C(=O)N[C@@H](CC(N)=O)C(=O)N[C@H](C(=O)O)[C@@H](C)O` was tested. Which Potency (Rattus norvegicus [1]) did it give?
A: 9%

Q: What about the Plasma glucose (Rattus norvegicus [2]) of the same compound?
A: 158 mg 100ml-1

Q: What about the Plasma glucose (Rattus norvegicus [4]) of the same compound?
A: 176 mg 100ml-1

Q: GLUCAGON was tested. Which Potency (Rattus norvegicus [1]) did it give?
A: 100%

Q: And the Plasma glucose (Rattus norvegicus [5])?
A: 186 mg 100ml-1 [middle of 4 runs]

Q: What about the Potency (Rattus norvegicus [6]) of the same compound?
A: 100%

Q: What about the Plasma glucose (Rattus norvegicus [7]) of the same compound?
A: 213 mg 100ml-1 [middle of 5 runs]

Q: With `CSCC[C@H](NC(=O)[C@H](CC(C)C)NC(=O)[C@H](Cc1c[nH]c2ccccc12)NC(=O)[C@H](CCC(N)=O)NC(=O)[C@@H](NC(=O)[C@H](Cc1ccccc1)NC(=O)[C@H](CC(=O)O)NC(=O)[C@H](CCC(N)=O)NC(=O)[C@H](C)NC(=O)[C@H](CCCN=C(N)N)NC(=O)[C@H](CCCN=C(N)N)NC(=O)[C@H](CO)NC(=O)[C@H](CC(=O)O)NC(=O)[C@H](CC(C)C)NC(=O)[C@H](Cc1ccc(O)cc1)NC(=O)[C@H](CCCN=C(N)N)NC(=O)[C@H](CO)NC(=O)[C@H](Cc1ccc(O)cc1)NC(=O)[C@H](CC(=O)O)NC(=O)[C@H](CO)NC(=O)[C@@H](NC(=O)[C@H](Cc1ccccc1)NC(=O)[C@@H](NC(=O)CNC(=O)[C@H](CCC(N)=O)NC(=O)[C@@H](N)CO)[C@@H](C)O)[C@@H](C)O)C(C)C)C(=O)N[C@@H](CC(N)=O)C(=O)N[C@H](C(=O)O)[C@@H](C)O` (H-SQGTFTSDYSRYLDSRRAQDFVQWLMNT-OH) as the compound, how does the Potency (Rattus norvegicus [1]) read?
A: 4%

Q: What about the Plasma glucose (Rattus norvegicus [8]) of the same compound?
A: 186 mg 100ml-1

Q: What about the Plasma glucose (Rattus norvegicus [9]) of the same compound?
A: 165 mg 100ml-1

Q: For `CSCC[C@H](NC(=O)[C@H](CC(C)C)NC(=O)[C@H](Cc1c[nH]c2ccccc12)NC(=O)[C@H](CCC(N)=O)NC(=O)[C@@H](NC(=O)[C@H](Cc1ccccc1)NC(=O)[C@H](CC(=O)O)NC(=O)[C@H](CCC(N)=O)NC(=O)[C@H](C)NC(=O)[C@H](CCCN=C(N)N)NC(=O)[C@H](CCCN=C(N)N)NC(=O)[C@H](CO)NC(=O)[C@H](CC(=O)O)NC(=O)[C@H](CC(C)C)NC(=O)[C@H](Cc1ccc(O)cc1)NC(=O)[C@H](CCCN=C(N)N)NC(=O)[C@H](CO)NC(=O)[C@H](Cc1ccc(O)cc1)NC(=O)[C@H](CC(=O)O)NC(=O)[C@H](CO)NC(=O)[C@@H](NC(=O)[C@H](Cc1ccccc1)NC(=O)[C@@H](NC(=O)CNC(=O)[C@H](CCC(N)=O)NC(=O)[C@H](CO)NC(=O)[C@@H](N)Cc1ccccc1)[C@@H](C)O)[C@@H](C)O)C(C)C)C(=O)N[C@@H](CC(N)=O)C(=O)N[C@H](C(=O)O)[C@@H](C)O` (H-FSQGTFTSDYSRYLDSRRAQDFVQWLMNT-OH), which Potency (Rattus norvegicus [1]) is on record?
A: 31%

Q: And the Plasma glucose (Rattus norvegicus [2])?
A: 183 mg 100ml-1

Q: And the Plasma glucose (Rattus norvegicus [3])?
A: 161 mg 100ml-1
